Results: ChEMBL document CHEMBL1949638, “4'-bromo-5,6,7-trimethoxyflavone represses lipopolysaccharide-induced iNOS and COX-2 expressions by suppressing the NF-κB signaling pathway in RAW 264.7 macrophages” (Bioorg Med Chem Lett, 2012)
The source made the active and inactive calls. The rule behind the calls is not given here.

What was measured:
RAW264.7 [1] = test: Antiinflammatory activity against mouse RAW264.7 cells assessed as inhibition of LPS-induced PGE2 production at 25 uM by EIA; assay type: functional
RAW264.7 [2] = test: Cytotoxicity against mouse LPS-stimulated RAW264.7 cells assessed as effect on cell viability up to 50 uM after 24 hrs; assay type: cell-based; conditions: raw264.7, 24 h
Method in brief: (§1)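 RAW 264.7 viability checked after 24 h exposure to compounds up to 50 µM, with and without LPS.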

RAW264.7 [3] = test: Antiinflammatory activity against mouse RAW264.7 cells assessed as inhibition of LPS-induced NO production at 25 uM preincubated for 1 hr before LPS challenge measured after 24 hrs by Griess method; assay type: functional
Method in brief: (§2)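 Pretreatment with test agent for 1 h, then LPS 1 μg/ml for 24 h; nitrite in culture medium measured by Griess assay. IC50 derived; means ± SDs of three independent experiments. L-NIL 10 μM served as reference NO inhibitor.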

RAW264.7 [4] = test: Cytotoxicity against mouse RAW264.7 cells; assay type: cell-based
RAW264.7 [5] = test: Cytotoxicity against mouse RAW264.7 cells assessed as effect on cell viability up to 50 uM after 24 hrs; assay type: cell-based; conditions: raw264.7, 24 h; method in brief: as §1
RAW264.7 [6] = test: Antiinflammatory activity against mouse RAW264.7 cells assessed as inhibition of LPS-induced NO production at <16.73 uM preincubated for 1 hr before LPS challenge measured after 24 hrs by Griess method; assay type: functional, cell-based
RAW264.7 [7] = test: Inhibition of NF-kappaB in mouse RAW264.7 cells assessed as reduction of LPS-induced IL6 mRNA expression at 6.25 to 25 uM after 4 hrs by quantitative RT-PCR analysis; assay type: cell-based
Method in brief: (§3)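 RNA prepared after 4 h of LPS 1 μg/ml stimulation with or without 6.25–25 μM compound. TNF-α, IL-6 and IL-1β transcripts quantified by qRT-PCR and normalised to β-actin. Three independent experiments.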

RAW264.7 [8] = test: Antiinflammatory activity against mouse RAW264.7 cells assessed as inhibition of LPS-induced NO production preincubated for 1 hr before LPS challenge measured after 24 hrs by Griess method; assay type: functional, cell-based; method in brief: as §2
RAW264.7 [9] = test: Inhibition of NF-kappaB in mouse RAW264.7 cells assessed as reduction of LPS-induced IL1beta mRNA expression at 6.25 to 25 uM after 4 hrs by quantitative RT-PCR analysis; assay type: cell-based; method in brief: as §3
RAW264.7 [10] = test: Inhibition of NF-kappaB in mouse RAW264.7 cells assessed as reduction of LPS-induced IL6 release at 6.25 to 25 uM pretreated for 1 hr before LPS challenge and measured after 24 hrs post LPS challenge by EIA; assay type: cell-based
Method in brief: (§4)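 Compound at 6.25, 12.5 or 25 μM given 1 h ahead of LPS 1 μg/ml, then 24 h incubation. TNF-α, IL-6 and IL-1β in culture medium quantified by EIA kits. Means ± SDs of three independent experiments.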

RAW264.7 [11] = test: Inhibition of NF-kappaB in mouse RAW264.7 cells assessed as inhibition of LPS-induced iNOS expression preincubated 1 hr before LPS challenge measured after 24 hrs by Western blot analysis; assay type: cell-based
Method in brief: (§5)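 1 h pretreatment at 6.25, 12.5 or 25 μM, then LPS 1 μg/ml for 24 h. Controls had neither LPS nor compound. 30 μg total protein run on SDS–PAGE, blotted to nitrocellulose, probed with iNOS- and COX-2-specific antibodies. Blots representative of three experiments.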

[12] = system: Peritoneal macrophage cell; test: Antiinflammatory activity against thioglycolate-stimulated C57BL/6 mouse peritoneal macrophages assessed as inhibition of LPS-induced PGE2 production by EIA; assay type: functional, cell-based
RAW264.7 [13] = test: Inhibition of NF-kappaB in mouse RAW264.7 cells co-transfected with piNOS-luc reporter with pRL-TK-luc assessed as inhibition of LPS-induced iNOS expression pretreated for 1 hr before LPS challenge by luciferase assay; assay type: cell-based
Method in brief: (§6)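 Cells transiently co-transfected with the piNOS-luc or pCOX-2-luc reporter plus pRL-TK-luc, then pretreated 1 h with 6.25, 12.5 or 25 μM before LPS. Luciferase activity read on a luminometer. Means ± SDs of three independent experiments.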

RAW264.7 [14] = test: Inhibition of NF-kappaB in mouse RAW264.7 cells assessed as suppression of LPS-induced iNOS mRNA level at 6.25 to 25 uM after 4 hrs by quantitative RT-PCR analysis; assay type: cell-based
Method in brief: (§7)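 Total RNA taken from cells exposed to LPS 1 μg/ml with or without 6.25, 12.5 or 25 μM compound for 4 h. Steady-state iNOS and COX-2 mRNA measured by qRT-PCR and expressed as a ratio to β-actin. Means ± SDs, n=3 independent experiments. ANOVA with Dunnett's test.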

RAW264.7 [15] = test: Inhibition of NF-kappaB in mouse RAW264.7 cells co-transfected with pCOX-2-luc reporter with pRL-TK-luc assessed as inhibition of LPS-induced COX2 expression pretreated for 1 hr before LPS challenge by luciferase assay; assay type: cell-based; method in brief: as §6
RAW264.7 [16] = test: Inhibition of NF-kappaB in mouse RAW264.7 cells assessed as suppression of LPS-induced COX2 mRNA level at 6.25 to 25 uM after 4 hrs by quantitative RT-PCR analysis; assay type: cell-based; method in brief: as §7
RAW264.7 [17] = test: Inhibition of NF-kappaB in mouse RAW264.7 cells assessed as reduction of LPS-induced TNFalpha mRNA expression at 6.25 to 25 uM after 4 hrs by quantitative RT-PCR analysis; assay type: cell-based; method in brief: as §3
RAW264.7 [18] = test: Inhibition of NF-kappaB activation in LPS-stimulated mouse RAW264.7 cells assessed as blockage of IkappaBalpha phosphorylation pretreated at 6.25 to 25 uM for 1 hr before LPS challenge measured after 15 to 60 mins post challenge by Western blotting; assay type: cell-based
Method in brief: (§8)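 Pretreatment 1 h at 6.25, 12.5 or 25 μM, then LPS 1 μg/ml for 15 min or 1 h. Cytosolic extracts immunoblotted for phospho-IκBα and IκBα, with β-actin as loading control. Blots representative of three experiments.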

RAW264.7 [19] = test: Antiinflammatory activity against mouse RAW264.7 cells assessed as inhibition of LPS-induced PGE2 production by EIA; assay type: functional, cell-based
RAW264.7 [20] = test: Inhibition of NF-kappaB activation in mouse LPS-stimulated RAW264.7 cells co-transfected with pNF-KappaB-luc reporter and pRL-TK-luc pretreated for 1 hr before LPS challenge measured after 1 hr post challenge by luciferase assay; assay type: cell-based
Method in brief: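 Cells co-transfected with pNF-κB-luc and pRL-TK-luc, pretreated 1 h with 6.25, 12.5 or 25 μM, then given LPS 1 μg/ml for another 1 h. Luciferase activity measured by luminometer. Three independent experiments.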

RAW264.7 [21] = test: Inhibition of NF-kappaB activation in LPS-stimulated mouse RAW264.7 cells assessed as blockage of IkappaBalpha degradation pretreated at 6.25 to 25 uM for 1 hr before LPS challenge measured after 15 to 60 mins post challenge by Western blotting; assay type: cell-based; method in brief: as §8
[22] = system: Peritoneal macrophage cell; test: Antiinflammatory activity against thioglycolate-stimulated C57BL/6 mouse peritoneal macrophages assessed as inhibition of LPS-induced NO production preincubated for 1 hr before LPS challenge measured after 24 hrs by Griess method; assay type: functional, cell-based
Method in brief: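 Peritoneal macrophages harvested from thioglycolate-injected C57BL/6 mice. Test agent 6.25, 12.5 or 25 μM added 1 h before LPS 1 μg/ml, with 24 h incubation. NO in the medium measured by Griess assay. Three independent experiments, means ± SDs.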

RAW264.7 [23] = test: Inhibition of NF-kappaB in mouse RAW264.7 cells assessed as reduction of LPS-induced TNFalpha release at 6.25 to 25 uM pretreated for 1 hr before LPS challenge and measured after 24 hrs post LPS challenge by EIA; assay type: cell-based; method in brief: as §4
RAW264.7 [24] = test: Inhibition of NF-kappaB in mouse RAW264.7 cells assessed as reduction of LPS-induced IL1beta release at 6.25 to 25 uM pretreated for 1 hr before LPS challenge and measured after 24 hrs post LPS challenge by EIA; assay type: cell-based; method in brief: as §4
[25] = target: Transcription factor p65 (Mus musculus) (UniProt Q04207); test: Inhibition of NF-kappaB p65 subunit nuclear translocation in LPS-induced mouse RAW264.7 cells pretreated for 1 hr before LPS challenge measured after 15 min or 1 hr post challenge by Western blot analysis
Chain of Transcription factor p65 (Mus musculus) (Q04207 whole entry): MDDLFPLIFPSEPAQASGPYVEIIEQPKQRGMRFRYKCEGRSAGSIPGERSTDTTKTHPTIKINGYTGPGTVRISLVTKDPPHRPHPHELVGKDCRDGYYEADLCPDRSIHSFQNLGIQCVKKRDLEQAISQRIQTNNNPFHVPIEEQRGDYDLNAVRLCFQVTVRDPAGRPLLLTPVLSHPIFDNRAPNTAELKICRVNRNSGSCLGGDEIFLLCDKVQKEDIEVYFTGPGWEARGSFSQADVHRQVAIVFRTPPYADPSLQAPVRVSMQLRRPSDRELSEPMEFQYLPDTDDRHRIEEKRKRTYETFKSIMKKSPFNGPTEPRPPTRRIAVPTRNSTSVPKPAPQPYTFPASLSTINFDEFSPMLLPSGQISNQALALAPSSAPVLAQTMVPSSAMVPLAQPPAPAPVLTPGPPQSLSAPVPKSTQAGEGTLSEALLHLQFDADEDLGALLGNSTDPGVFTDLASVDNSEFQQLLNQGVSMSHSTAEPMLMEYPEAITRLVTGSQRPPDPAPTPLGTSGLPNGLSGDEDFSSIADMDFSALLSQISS

RAW264.7 [26] = test: Inhibition of NF-kappaB in mouse RAW264.7 cells assessed as inhibition of LPS-induced expression of COX2 preincubated 1 hr before LPS challenge measured after 24 hrs by Western blot analysis; assay type: cell-based; method in brief: as §5

COc1cc2oc(-c3ccccc3)cc(=O)c2c(OC)c1OC [BAICALEIN TRIMETHYL ETHER]
inhibition at 25 µM (RAW264.7 [1]): 42.2%
Activity (RAW264.7 [2]): Non-toxic
inhibition at 25 µM (RAW264.7 [3]): 12.1%
IC50 (RAW264.7 [4]): > 100 µM
Activity (RAW264.7 [5]): Non-toxic

O=c1cc(-c2ccc([N+](=O)[O-])cc2)oc2cc(O)c(O)c(O)c12
inhibition at 25 µM (RAW264.7 [1]): 29.9%
Activity (RAW264.7 [2]): Non-toxic
inhibition at 25 µM (RAW264.7 [3]): 7.65%
IC50 (RAW264.7 [4]): > 100 µM
Activity (RAW264.7 [5]): Non-toxic

Nc1ccc(-c2cc(=O)c3c(O)c(O)c(O)cc3o2)cc1
inhibition at 25 µM (RAW264.7 [1]): 83.1%
Activity (RAW264.7 [2]): Non-toxic
inhibition at 25 µM (RAW264.7 [3]): 6.98%
IC50 (RAW264.7 [4]): 94.1 µM
Activity (RAW264.7 [5]): Non-toxic

COc1c(O)cc2oc(-c3ccccc3)cc(=O)c2c1O [OROXYLIN A]
inhibition at 25 µM (RAW264.7 [3]): 12.4%
IC50 (RAW264.7 [4]): 16.7 µM
Activity (RAW264.7 [6]): inactive

O=c1cc(-c2ccc(Br)cc2)oc2cc(O)c(O)c(O)c12
inhibition at 25 µM (RAW264.7 [1]): 29.9%
Activity (RAW264.7 [2]): Non-toxic
inhibition at 25 µM (RAW264.7 [3]): 27%
IC50 (RAW264.7 [4]): 57.1 µM
Activity (RAW264.7 [5]): Non-toxic

COc1cc2oc(-c3ccc(N)cc3)cc(=O)c2c(OC)c1OC
inhibition at 25 µM (RAW264.7 [1]): 69.5%
Activity (RAW264.7 [2]): Non-toxic
inhibition at 25 µM (RAW264.7 [3]): 23.1%
IC50 (RAW264.7 [4]): > 100 µM
Activity (RAW264.7 [5]): Non-toxic

COc1cc2oc(-c3ccc(Br)cc3)cc(=O)c2c(OC)c1OC
inhibition (RAW264.7 [7]): Active
IC50 (RAW264.7 [8]): 14.2 µM
inhibition (RAW264.7 [8]): Dose-dependent effect
inhibition (RAW264.7 [9]): Active
inhibition (RAW264.7 [10]): Active
inhibition (RAW264.7 [11]): Dose-dependent effect
inhibition [12]: Dose-dependent effect
inhibition (RAW264.7 [13]): Dose-dependent effect
inhibition (RAW264.7 [14]): Active
inhibition at 25 µM (RAW264.7 [1]): 89.6%
inhibition (RAW264.7 [15]): Dose-dependent effect
Activity (RAW264.7 [2]): Non-toxic
inhibition (RAW264.7 [16]): Active
inhibition (RAW264.7 [17]): Active
inhibition (RAW264.7 [18]): Active
IC50 (RAW264.7 [19]): 11 µM
inhibition (RAW264.7 [19]): Dose-dependent effect
inhibition (RAW264.7 [20]): Dose-dependent effect
inhibition (RAW264.7 [21]): Active
inhibition [22]: Dose-dependent effect
inhibition at 25 µM (RAW264.7 [3]): 89.6%
IC50 (RAW264.7 [4]): 69.9 µM
inhibition (RAW264.7 [23]): Active
inhibition (RAW264.7 [24]): Active
Activity (RAW264.7 [5]): Non-toxic
inhibition [25]: Dose-dependent effect
inhibition (RAW264.7 [26]): Dose-dependent effect

O=c1cc(-c2ccccc2)oc2cc(O)c(O)c(O)c12 [BAICALEIN]
inhibition at 25 µM (RAW264.7 [1]): 60.9%
inhibition at 25 µM (RAW264.7 [3]): 11.1%
IC50 (RAW264.7 [4]): > 100 µM

COc1cc2oc(-c3ccc([N+](=O)[O-])cc3)cc(=O)c2c(OC)c1OC
inhibition at 25 µM (RAW264.7 [1]): 84.4%
Activity (RAW264.7 [2]): Non-toxic
inhibition at 25 µM (RAW264.7 [3]): 17.4%
IC50 (RAW264.7 [4]): > 100 µM
Activity (RAW264.7 [5]): Non-toxic
